We go through nine compounds from ChEMBL document CHEMBL4020757, “Lathyrol and epoxylathyrol derivatives: Modulation of Cdr1p and Mdr1p drug-efflux transporters of Candida albicans in Saccharomyces cerevisiae model” (Bioorg Med Chem, 2017).

For data set [1], the system named is Saccharomyces cerevisiae. The experiment in a line: Resistance index, ratio of MIC80 for Saccharomyces cerevisiae AD over-expressing Candida albicans MDR1 to MIC80 for Saccharomyces cerevisiae AD1-8u(-). It is filed as functional. The method in brief: (§1)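 Yeast (10⁴ cells) grown in YEPD at 30 °C for 48 h with inhibitors at 0.25-400 μM (DMSO stocks); growth read by optical density, inhibitor-free growth set as 100%. MIC80 = concentration giving 80% growth inhibition. RI = MIC80 in AD-CDR1 or AD-MDR1 divided by MIC80 in control AD1-8u⁻. Means ± SD, duplicate samples, at least three independent experiments.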

For data set [2], the system named is Candida albicans. The experiment in a line: Inhibition of Candida albicans CDR1 expressed in Saccharomyces cerevisiae AD assessed as potentiation of fluconazole-induced antifungal activity against Saccharomyces cerevisiae AD by checkerboard method. The essentials:
(§2)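 Checkerboard per CLSI in AD1-8u⁻ control, AD-CDR1 or AD-MDR1 cells (10⁴ cells) grown 48 h at 30 °C. Fluconazole 4-209 μM crossed with compound 0.25-400 μM. Growth read by optical density. FIC of each agent is its MIC in combination divided by its MIC alone. FICI is the sum of the fluconazole and compound FICs, with values below 0.5 taken as synergy.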

The test system of data set [3] is Candida albicans. The experiment in a line: Inhibition of Candida albicans CDR1 expressed in Saccharomyces cerevisiae AD assessed as potentiation of fluconazole-induced antifungal activity against Saccharomyces cerevisiae AD by measuring fold reduction in fluconazole MIC80 by checkerboard method. The method in brief: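 AD-CDR1 cells (10⁴) grown 48 h at 30 °C in a CLSI checkerboard, fluconazole 4-209 μM crossed with compound 0.25-400 μM, growth read by optical density. Fold reduction is derived from the fluconazole MIC alone versus the fluconazole MIC in combination.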

Data set [4] is described as follows: Lipophilicity, log P of the compound. It is filed as physicochemical. The following applies: octanol/water.
Data set [5] relates to Saccharomyces cerevisiae. In words: Antifungal activity against Saccharomyces cerevisiae AD over-expressing Candida albicans CDR1 after 48 hrs. It is filed as functional. The essentials:
as §1

The test system of data set [6] is Candida albicans. The experiment in a line: Inhibition of Candida albicans CDR1 expressed in Saccharomyces cerevisiae AD assessed as reduction in nile red dye efflux at 70 uM after 30 mins by flow cytometry relative to control. The essentials:
(§3)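 AD-CDR1 or AD-MDR1 cells grown in YEPD at 30 °C with shaking from OD600 0.1 to 0.25, then resuspended as a 5% suspension in 1:2 YEPD:water. Nile Red (final 7 μM) added with or without compound at 70 μM, 30 min at 30 °C. Cells washed twice and 10,000 cells analysed by flow cytometry. Efflux rate expressed relative to untreated control cells. Means ± SD, three independent experiments.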
For orientation: In flow cytometry, cells or beads pass a laser one at a time.

Data set [7] deals with Saccharomyces cerevisiae. The experiment in a line: Potentiation of fluconazole-induced antifungal activity against Saccharomyces cerevisiae AD1-8u(-) by checkerboard method. It counts as functional. The method in brief: as §2
Data set [8] concerns Saccharomyces cerevisiae. In words: Antifungal activity against Saccharomyces cerevisiae AD1-8u(-) after 48 hrs. It counts as functional. The essentials:
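S. cerevisiae AD1-8u⁻ control strain revived from glycerol stock on YEPD plates and grown in YEPD at 30 °C. 10⁴ cells exposed to compound at 0.25-400 μM for 48 h at 30 °C. Growth read as optical density, with no-inhibitor growth as 100%. MIC80 is the concentration giving 80% growth inhibition. Means ± SD of duplicates from at least three independent experiments.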

In data set [9] the test system is Saccharomyces cerevisiae. In words: Resistance index, ratio of MIC80 for Saccharomyces cerevisiae AD over-expressing Candida albicans CDR1 to MIC80 for Saccharomyces cerevisiae AD1-8u(-). It counts as functional. The essentials:
as §1

Data set [10] relates to Candida albicans. The experiment in a line: Inhibition of Candida albicans MDR1 expressed in Saccharomyces cerevisiae AD assessed as ratio of compound MIC80 in combinantion with fluconazole to compound alone MIC80 for Saccharomyces cerevisiae AD by checkerboard method. The method in brief: (§4)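 Checkerboard per CLSI with 10⁴ cells of AD-CDR1, AD-MDR1 or AD1-8u⁻, grown 48 h at 30 °C. Fluconazole 4-209 μM crossed with compound 0.25-400 μM, growth read by optical density. Compound FIC is the compound MIC in combination with fluconazole divided by its MIC alone.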

Data set [11] deals with Candida albicans. The experiment in a line: Inhibition of Candida albicans CDR1 expressed in Saccharomyces cerevisiae AD assessed as ratio of compound MIC80 in combinantion with fluconazole to compound alone MIC80 for Saccharomyces cerevisiae AD by checkerboard method. The method in brief:
as §4

For data set [12], the system named is Candida albicans. The experiment in a line: Inhibition of Candida albicans MDR1 expressed in Saccharomyces cerevisiae AD assessed as reduction in nile red dye efflux at 70 uM after 30 mins by flow cytometry relative to control. The method in brief:
as §3

The subject of data set [13] is Saccharomyces cerevisiae. In words: Synergistic antifungal activity against Saccharomyces cerevisiae AD1-8u(-) assessed as ratio of compound MIC80 in combinantion with fluconazole to compound alone MIC80 by checkerboard method. It counts as functional. The method in brief:
as §4

Data set [14] concerns Candida albicans. In words: Inhibition of Candida albicans MDR1 expressed in Saccharomyces cerevisiae AD assessed as potentiation of fluconazole-induced antifungal activity against Saccharomyces cerevisiae AD by checkerboard method. The method in brief:
as §2

For data set [15], the system named is Saccharomyces cerevisiae. In words: Antifungal activity against Saccharomyces cerevisiae AD over-expressing Candida albicans MDR1 after 48 hrs. It is filed as functional. The method in brief: as §1

SMILES strings stand for the structures. ≈ marks a conversion by molar mass, not a printed value.

Take `CCC(=O)O[C@@H]1[C@@H]2[C@@H](OC(C)=O)[C@]3(CC[C@H]4[C@@H](/C=C(\C)C(=O)[C@@]2(OC(C)=O)C[C@@H]1C)C4(C)C)CO3`: the Ratio came to 0.97 in [1]; 0.98 in data set [9]; 1 in data set [10]; 0.5 in data set [11]; 1 in data set [13]. The results for the fractional inhibitory concentration index (FICI) in data set [2], in data set [7] and in data set [14] were 0.54, 2 and 1.3, respectively. The fold change (FC) in data set [3] worked out at 23. Also, the logP (commonly the decadic logarithm of the partition coefficient of the neutral form, usually between octanol and water) in data set [4] stood at 2.32. The MIC80 (in general, the lowest concentration that inhibits either 80% of growth or 80% of the strains tested, depending on the study) in data set [5] was 501 µM (≈ 246 µg/mL); in data set [8] it was 510 µM (≈ 250 µg/mL); in [15], 498 µM (≈ 244 µg/mL). The inhibition – broadly, the relative decrease from the control value, in per cent – in [6] was determined as 10%; in [12], 20%.
For `C=C1CC[C@H]2[C@@H](/C=C(\C)C(=O)[C@@]3(O)C[C@H](C)[C@H](O)[C@@H]3[C@H]1OC(=O)c1cccc(OC)c1)C2(C)C`, the Ratio came to 1.05 in data set [1]; 0.92 in data set [9]; 1 in data set [10]; 1 in [11]; 1 in data set [13]. The fractional inhibitory concentration index (FICI) in data set [2] came out at 1.4; in [7], 2; in data set [14], 1.3. The same compound yielded a logP in [4] of 3.42. Also, the MIC80 in data set [5] turned out to be 992 µM (≈ 465 µg/mL); in [8], 1070 µM (≈ 500 µg/mL); in [15], 1120 µM (≈ 526 µg/mL). For the same compound, the inhibition is 80% in [6] and 35% in data set [12].
Turning to `CCCCC(CC)C(=O)O[C@@H]1[C@@H]2[C@@H](OC(=O)C(CC)CCCC)[C@]3(CC[C@H]4[C@@H](/C=C(\C)C(=O)[C@@]2(O)C[C@@H]1C)C4(C)C)CO3` (some centres not stated), the Ratio in data set [1] worked out at 0.96; in data set [9] it was 0.96; in data set [10], 1; in data set [11], 1; in [13], 1. Also, the fractional inhibitory concentration index (FICI) in [2] stood at 1.4; in data set [7] it was 2; in data set [14], 1.3. The compound also gave a logP in [4] of 6.45. For the same compound, the values for the MIC80 in data set [5], in [8] and in data set [15] were 799 µM (≈ 482 µg/mL), 830 µM (≈ 500 µg/mL) and 800 µM (≈ 482 µg/mL), respectively. Further, the inhibition worked out at 30% in [6] and 20% in [12].
As to `C/C1=C\[C@@H]2[C@H](CC[C@]3(CO3)[C@H](OC(=O)c3ccccc3)[C@H]3[C@@H](OC(=O)c4ccccc4)[C@@H](C)C[C@]3(OC(=O)c3ccccc3)C1=O)C2(C)C`, the Ratio in data set [1] was 0.86; in data set [9], 0.92; in data set [10], 1; in data set [11] it was 1; in [13], 1. Also, the fractional inhibitory concentration index (FICI) in data set [2] is 1.4; in data set [7], 2; in data set [14], 1.3. The same compound displayed a logP in data set [4] of 5.99. Besides, the results for the MIC80 in data set [5], in [8] and in data set [15] were 700 µM (≈ 464 µg/mL), 755 µM (≈ 500 µg/mL) and 654 µM (≈ 433 µg/mL), respectively. In addition, the inhibition in data set [6] stood at 10%; in data set [12] it was 20%.
With `C=C1CC[C@H]2[C@@H](/C=C(\C)C(=O)[C@@]3(O)C[C@H](C)[C@H](O)[C@@H]3[C@H]1OC(=O)/C=C/c1ccccc1)C2(C)C`, the Ratio in data set [1] is 0.93; in [9], 0.92; in data set [10], 1; in data set [11] it was 1; in data set [13], 1. In addition, the values for the fractional inhibitory concentration index (FICI) in [2], in data set [7] and in data set [14] were 1.4, 2 and 1.3, respectively. The compound also came in with a logP in [4] of 3.93. For the same compound, the MIC80 in data set [5] stood at 993 µM (≈ 461 µg/mL); in data set [8] it was 1080 µM (≈ 500 µg/mL); in data set [15], 1010 µM (≈ 470 µg/mL). For the same compound, the inhibition in data set [6] amounted to 65%; in data set [12], 30%.
As to `C=C1CC[C@H]2[C@@H](/C=C(\C)C(=O)[C@@]3(O)C[C@H](C)[C@H](O)[C@@H]3[C@H]1OC(=O)c1ccccc1)C2(C)C`, the Ratio was found to be 0.93 in data set [1]; 0.95 in [9]; 1 in data set [10]; 1 in [11]; 1 in data set [13]. Moreover, the fractional inhibitory concentration index (FICI) in data set [2] was found to be 1.4; in data set [7], 2; in [14], 1.3. In [4], the logP was found to be 3.19. Further, the MIC80 in data set [5] amounted to 1090 µM (≈ 478 µg/mL); in data set [8], 1140 µM (≈ 500 µg/mL); in data set [15] it was 1070 µM (≈ 468 µg/mL). The inhibition in data set [6] worked out at 85%; in data set [12], 35%.
Take `C/C1=C\[C@@H]2[C@H](CC[C@]3(CO3)[C@H](OC(=O)c3ccc(C)cc3)[C@H]3[C@@H](OC(=O)c4ccc(C)cc4)[C@@H](C)C[C@]3(O)C1=O)C2(C)C`: the Ratio amounted to 0.94 in [1]; 0.92 in data set [9]; 1 in data set [10]; 1 in data set [11]; 1 in data set [13]. Besides, the fractional inhibitory concentration index (FICI) in data set [2] was found to be 1.4; in data set [7], 2; in [14], 1.3. Further, the logP in [4] was 5. The MIC80 in data set [5] was 789 µM (≈ 463 µg/mL); in [8], 853 µM (≈ 500 µg/mL); in data set [15] it was 803 µM (≈ 471 µg/mL). The inhibition came to 30% in data set [6] and 25% in [12].
With `C=C1CC[C@H]2[C@@H](/C=C(\C)C(=O)[C@@]3(O)C[C@H](C)[C@H](O)[C@@H]3[C@H]1O)C2(C)C`, the Ratio in [1] is 0.98; in [9], 1.01; in [10] it was 1; in data set [11], 1; in data set [13] it was 1. Further, the fractional inhibitory concentration index (FICI) amounted to 1.4 in data set [2], 2 in data set [7] and 1.3 in data set [14]. In addition, the logP in data set [4] was found to be 1.48. The MIC80 in data set [5] was 1520 µM (≈ 510 µg/mL); in data set [8], 1500 µM (≈ 502 µg/mL); in data set [15], 1480 µM (≈ 494 µg/mL). For the same compound, the inhibition amounted to 40% in [6] and 30% in [12].
Regarding `C=C1CC[C@H]2[C@@H](/C=C(\C)C(=O)[C@@]3(O)C[C@H](C)[C@H](O)[C@@H]3[C@H]1OC(=O)c1ccc(C(F)(F)F)cc1)C2(C)C`, the Ratio came out at 0.9 in data set [1]; 0.91 in [9]; 1 in [10]; 1 in [11]; 1 in [13]. For the same compound, the fractional inhibitory concentration index (FICI) was determined as 1.4 in data set [2], 2 in [7] and 1.3 in data set [14]. In addition, the logP in data set [4] is 4.16. Also, the MIC80 in data set [5] stood at 900 µM (≈ 456 µg/mL); in [8], 988 µM (≈ 500 µg/mL); in data set [15] it was 896 µM (≈ 454 µg/mL). Also, the inhibition came out at 70% in data set [6] and 15% in data set [12].
